Rows were chosen to be rich in hits. Some 1.7% of all compounds tested hit in one or more screens of this group.
Casp6 inh = inhibitors of human caspase-6; purified caspase-6, Z-VEID-R110 cleavage fluorescence; inhibition, % at 12.5 µM; 350,000 tested, 0.53% active; AID 686996;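 active = mean inhibition across replicates at least about 35%, with every replicate also reaching that limit, limit read from the data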;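 note: 0% = median of neutral control wells and 100% = no fluorescence left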
LMPTP inh = LMPTP (human) inhibition. 360,000 tested, 0.22% active. P24666. recombinant LMPTP-A, OMFP fluorogenic substrate, fluorescence intensity. inhibition, % at 20 µM;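 active = compounds that cut the enzyme signal by at least half of the control window in the single-dose screen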;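 note: plate controls were DMSO wells with enzyme plus substrate for no effect and substrate without enzyme for full effect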
Target sequence (P24666 whole entry, looked up): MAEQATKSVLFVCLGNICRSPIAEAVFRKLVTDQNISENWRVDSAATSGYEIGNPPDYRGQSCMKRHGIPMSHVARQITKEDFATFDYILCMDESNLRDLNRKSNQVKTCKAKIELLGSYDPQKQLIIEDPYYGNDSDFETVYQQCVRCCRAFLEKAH
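Test system – LMPTP-A enzyme · Amount – LMPTP-A at 0.625 nM final in the reaction · Buffer or medium – Bis-Tris pH 6.0, DTT, detergent · Reagent – OMFP 400 µM · Doses – single 20 µM dose · Schedule – reaction 50 min, room temperature, dark · Detection – fluorescence intensity of OMFP turnover product · Evaluation – percent inhibition versus substrate-only and uninhibited controls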
SUMO1 PPI mod = alters human SUMO1 binding to SIM partners | P63165 | SUMO1 binding to a labelled peptide, TR-FRET, 1 h | inhibition, % at 20 µM | 360,000 tested, 0.33% active | AID 602429; in the data active = inhibition above about 37%
STEP inh = blocks human striatal-enriched tyrosine phosphatase; P54829; recombinant STEP, OMFP fluorogenic substrate, fluorescence; inhibition, % at 20 µM; 360,000 tested, 0.25% active;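 active = inhibition at 20 µM, scaled per plate between control wells, above about 37%, limit read from the data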;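 note: 0% = DMSO with enzyme and substrate and 100% = substrate only without enzyme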
Target sequence (P54829 whole entry, looked up): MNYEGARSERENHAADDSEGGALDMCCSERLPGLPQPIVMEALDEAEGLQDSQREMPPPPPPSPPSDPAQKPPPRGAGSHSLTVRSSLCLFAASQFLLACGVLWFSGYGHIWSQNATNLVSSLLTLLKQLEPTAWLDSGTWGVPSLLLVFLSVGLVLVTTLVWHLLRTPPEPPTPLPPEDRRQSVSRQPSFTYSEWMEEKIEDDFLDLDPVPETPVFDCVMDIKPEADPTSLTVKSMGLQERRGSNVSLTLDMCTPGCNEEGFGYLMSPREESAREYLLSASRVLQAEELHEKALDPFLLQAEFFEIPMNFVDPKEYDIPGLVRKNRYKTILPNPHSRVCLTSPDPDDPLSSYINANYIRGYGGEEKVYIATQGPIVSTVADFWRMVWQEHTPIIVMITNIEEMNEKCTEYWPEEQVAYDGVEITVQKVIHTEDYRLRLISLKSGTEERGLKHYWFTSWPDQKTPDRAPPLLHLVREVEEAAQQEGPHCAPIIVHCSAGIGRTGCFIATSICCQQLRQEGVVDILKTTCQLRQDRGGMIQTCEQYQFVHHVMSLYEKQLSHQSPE
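medium = Bis-Tris buffer pH 6.0, 2.5 mM DTT, 0.005% Tween 20 | test system = STEP (striatal-enriched tyrosine phosphatase) enzyme, cell-free | measure = normalized % inhibition | compound dosing = 20 µM, 1% DMSO | also added = 25 µM OMFP | schedule = reaction 20 min, ambient temperature | measured by = fluorescence read at 480 nm ex / 540 nm em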
Scp1 inh = inhibitors of human Scp-1 phosphatase; Recombinant Scp1, phosphopeptide, malachite green phosphate absorbance; inhibition, % at 20 µM; 340,000 tested, 0.88% active;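 active = inhibition above about 50% at 20 µM, limit read from the data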;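 note: plate controls were DMSO wells with enzyme for no effect and wells lacking enzyme for full effect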
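Test system: SCP-1 catalytic domain; Buffer or medium: Acidic Tris acetate buffer with magnesium and detergent; Also added: Phosphorylated 17-residue peptide substrate; Compound: single 20 µM dose, 1% DMSO; Schedule: enzyme reaction 45 min at room temperature, colour 5 min, stabilisation 30 min; Signal: Phosphate-binding colour reagent, absorbance read at 630 nm.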
DNMT1 block = blocks human DNA methyltransferase DNMT1; P26358; DNMT1 molecular beacon, Hinp1I cleavage, fluorescence; inhibition (reported as % activation of signal), % at 10 µM; 360,000 tested, 0.83% active; AID 588458; in the data active = inhibition above about 50%
Scp1 confirm = confirmation of human Scp-1 phosphatase inhibitors. 2,500 tested, 61% active. recombinant SCP-1 catalytic domain, phosphate release, malachite green absorbance. inhibition, % at 20 µM. shares compounds with Scp1 inh. AID 540281;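 note: plate controls were DMSO with enzyme for no effect and buffer wells lacking enzyme for full effect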
Scp-1 MG ctr = counter-screen for Scp-1 inhibitors: colorimetric interference; shares compounds with Scp1 inh; Colorimetric interference counterscreen, malachite green absorbance 630 nm; apparent inhibition (interference), % at 20 µM; 2,500 tested, under 10 active;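 note: compounds added after enzyme reaction finished so only phosphate colour detection is probed; plate controls were DMSO wells with completed Scp-1 reaction for no effect and substrate wells lacking enzyme for full effect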
Scp1 DSF = binds human Scp-1, shifting its melting temperature | shares compounds with Scp1 inh | 1,500 tested, 25% active | thermal shift relative to vanadate control, % at 40 µM | Recombinant SCP1, Sypro Orange thermal shift Tm;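 active = substances whose mean melting-temperature shift, as a percentage of the reference inhibitor's shift, reaches about 5.3%, limit read from the data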;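 note: 0% = Tm of DMSO wells and 100% = Tm with sodium orthovanadate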
* marks the source's active call; other numbers are inactive results; . = no result shown.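 Rule for the calls, unless noted: active = inhibition of at least 30% at 20 µM; inactive = the rest.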

SMILES | Casp6 inh | LMPTP inh | SUMO1 PPI mod | STEP inh | Scp1 inh | DNMT1 block | Scp1 confirm | Scp-1 MG ctr | others
COCCNS(=O)(=O)c1cc(-c2nn(C)c(=O)c3ccccc23)ccc1C | . | 0 | -1 | 2 | -4 | 2 | . | .
O=C(O)C1C2C=CC(C2)C1C(=O)NCc1ccco1 (stereo unspecified) | 11 | -1 | 2 | 0 | 21 | 19 | . | .
CN(C)S(=O)(=O)c1cccc(C(=O)OCC(=O)Nc2sccc2C(N)=O)c1 | . | 17 | 20 | 9 | 57* | 9 | 4 | 0
COc1ccc(/C=N\NC(=O)c2ccccc2F)cc1COc1ccc(F)cc1F | 0 | 8 | 0 | 3 | -9 | -5 | . | .
O=C(CN1C(=O)c2ccccc2C1=O)Nc1cccnc1 | -1 | -1 | -1 | -2 | -15 | 0 | . | .
O=C(O)/C=C/C(=O)Nc1ccc(NC(=O)c2ccccc2)c(Cl)c1 | 3 | 2 | 6 | 3 | 73* | 1 | 1 | -8
C=CCn1c(O)c(N=NC(=O)CNC(=O)/C=C/c2ccc(OC)cc2)c2ccccc21 | 2 | 1 | -30 | -1 | 0 | -2 | . | .
CCOC(=O)C1=C(C)N=c2s/c(=C\c3cccc(OCC(=O)O)c3)c(=O)n2C1c1ccccc1OC (stereo unspecified) | -6 | 1 | -3 | 2 | 61* | -12 | 33* | -14 | Scp1 DSF=5.8*
COc1ccc(NC(=O)Nc2ccc3c(c2)C(=O)N([C@H](C)CO)C[C@H](C)[C@H](CN(C)C(=O)c2ccccc2)OCCCC[C@@H](C)O3)cc1 | 1 | . | . | . | . | . | . | .
O=C1C(=O)c2c(C(=O)c3ccccc3)coc2-c2ccccc21 | 1 | 2 | -9 | 18 | -5 | -10 | . | .
O=C(N/N=C/C=C\c1ccccc1[N+](=O)[O-])c1cccs1 | 3 | -1 | -20 | 0 | 4 | 0 | . | .
Cc1csc2ncc(C(=O)N3CCCc4ccccc43)c(=O)n12 | 2 | 1 | -1 | 0 | 87* | 2 | -16 | -18
CC(C)NC(=O)N(C)C[C@H]1Oc2ccc(NC(=O)c3ccncc3)cc2C(=O)N([C@H](C)CO)C[C@@H]1C | 0 | 0 | -5 | 0 | 73* | 7 | 18 | -18
CCc1nnc(NC(=O)CSC(=S)N2CCOCC2)s1 | 0 | -1 | 5 | 3 | 67* | 1 | -8 | -10
Cn1c(=O)c2c(ncn2CC(=O)Nc2ccc3c(c2)OCO3)n(C)c1=O | 5 | 1 | 6 | -1 | -10 | 2 | . | .
CCOC(=O)NN1C(=O)c2ccccc2NC1(C)C | 2 | 0 | 2 | -1 | 72* | 0 | -4 | -7
NC(=O)C1(N2CCCCC2)CCN(c2nc(-c3ccccc3)cs2)CC1 | . | 1 | -7 | 1 | -5 | -4 | . | .
COc1ccccc1-n1cnc2c(c1=O)c1nc3ccccc3nc1n2-c1ccc(C)cc1 | 3 | 5 | -4 | 2 | 87* | -6 | 34* | -12 | Scp1 DSF=-12
O=C(CN1C(=O)/C(=C\C=C\c2ccccc2)SC1=S)Nc1ccc(F)cc1 | -2 | -2 | -5 | 0 | -8 | -11 | . | .
O=C(O)c1ccc2c(c1)C(=O)/C(=C/c1ccccc1)C2=O | 8 | 5 | 1 | 0 | 76* | 15 | 53* | -20 | Scp1 DSF=23*
O=C(O)c1ccccc1C(=O)Nc1n[nH]c(=S)s1 | -1 | -1 | 4 | 1 | 99* | 2 | 42* | -3 | Scp1 DSF=-4
COc1ccc(OC)c(NC(=O)CSc2ncnc3sc(C)cc23)c1 | 6 | 17 | 27 | 3 | 80* | 24 | 64* | -12 | Scp1 DSF=12*
O=C(Cn1cnc2c(cnn2-c2ccc(F)cc2)c1=O)OCc1ccccc1 | . | 2 | 3 | 1 | -3 | 4 | . | .
COc1ccccc1N(C)S(=O)(=O)c1ccc(C(=O)NCC(C)C)cc1 | . | -1 | 1 | -1 | 3 | -1 | . | .
CCC(C)NS(=O)(=O)c1ccc(NS(C)(=O)=O)cc1 (stereo unspecified) | . | 0 | -2 | -1 | 3 | -3 | . | .
SMILES | Casp6 inh | LMPTP inh | SUMO1 PPI mod | STEP inh | Scp1 inh | DNMT1 block | Scp1 confirm | Scp-1 MG ctr | others
CCC(CO)Oc1cc(NC(=O)c2ccccc2N)c2ncn(C(C)C)c2c1 (stereo unspecified) | 4 | -1 | 6 | -3 | 1 | -7 | . | .
O=C(/C=C/c1ccco1)N1CCN(S(=O)(=O)c2cccs2)CC1 | 0 | 7 | -3 | 3 | 58* | 10 | 47* | -4 | Scp1 DSF=1
COc1ccc(NC(=O)N(C)C[C@H]2Oc3ccc(NS(=O)(=O)c4c(C)noc4C)cc3C(=O)N([C@H](C)CO)C[C@@H]2C)cc1 | 2 | -1 | 2 | -2 | 58* | 12 | 10 | -17
Cc1ccc(NC(=O)CN2C(=O)S/C(=C\c3cc(Cl)c(OCC(=O)O)c(Cl)c3)C2=O)cc1 | 39* | 85* | 20 | 98* | 90* | 8 | 57* | -15 | Scp1 DSF=-4
CCOc1cc(C2Nc3ccccc3NC3=C2C(=O)CC(C)(C)C3)ccc1OC(C)=O (stereo unspecified) | -1 | 1 | -3 | 0 | 0 | 1 | . | .
COc1cccc(Nc2c([N+](=O)[O-])cncc2[N+](=O)[O-])c1 | 2 | -2 | -45 | 0 | 0 | 2 | . | .
Cc1cc(C)cc(N(CCC#N)C(=O)COC(=O)C2=COCCO2)c1 | 0 | -2 | 1 | -3 | 0 | 2 | . | .
NS(=O)(=O)c1cccc(C(=O)NC2CCSc3ccccc32)c1 (stereo unspecified) | 3 | 0 | -3 | 0 | -3 | 1 | . | .
O=C(COC(=O)c1cc(Br)ccc1O)NC12CC3CC(CC(C3)C1)C2 | 2 | 0 | 2 | -2 | 61* | -3 | -19 | -17
O=C(N/N=C/c1coc2ccccc2c1=O)c1ccccc1 | 2 | -1 | 0 | -2 | -4 | 1 | . | .
CC(C)c1cc(C(=O)NC2CCCCC2)no1 | . | 0 | -2 | 0 | 73* | 2 | -7 | -4
CCN(CC(=O)NCc1cccs1)C(=O)COc1ccc(C(C)=O)cc1 | -2 | 0 | 1 | -3 | 59* | 3 | 11 | 5

Assay outcomes deposited in PubChem by several laboratories.
